Measured values collected from several papers.
Protocols differ between the studies behind these lines.
SLCO1B3: Solute carrier organic anion transporter family member 1B3 (SLCO1B3, Homo sapiens, UniProt Q9NPD5)

Compound	tested on	assay	test system	conditions	quantity	value
CN(C(=O)n1cnc(-c2ccc[n+]([O-])c2)c1)C1CCCCC1	SLCO1B3	transporter uptake, inhibitor	HEK293	1 µg/mL	inhibition	11%
COc1cc(C(=O)NC2CCN(C)CC2)c(F)cc1Nc1ncc(C(F)(F)F)c(Oc2cccc3c2C(=O)N(C)C3)n1			human, plasma	oral, 200 mg, multiple doses, once daily, patients	CL/F	160 mL/min
c1cnc2ccc(Nc3nc(NC4CC4)c4nc[nH]c4n3)cc2c1			human, plasma	oral, 50 mg/m², patients	CL/F	3180 mL/min
Oc1ccc(-c2nc(N3CCC(c4ccccn4)C3)c3ccccc3n2)cc1 (centres unmarked)		metabolic stability	human, liver microsomes		microsomal CLint	99 µL/min/mg
CN(c1ccc(F)cc1)c1c(-c2cccc(F)n2)nc2ccccn12		metabolic stability	rat, hepatocytes		hepatocyte CLint	> 300 µL/min/10⁶ cells
O=C(O[C@H]1[C@@H]2C=CO[C@@H](O[C@@H]3O[C@H](CO)[C@@H](O)[C@H](O)[C@H]3O)[C@@H]2[C@@]2(CO)O[C@@H]12)c1ccc(O)cc1	SLCO1B3	transporter uptake, substrate	HEK293	5 min	Km	502 µM
Fc1ccc(Nc2c(Cn3cccn3)nc3ccccn23)cc1		metabolic stability	rat, hepatocytes		hepatocyte CLint	51 µL/min/10⁶ cells
CN(CCC(=O)O)C(=O)c1ccc2c(c1)CC[C@@H]1[C@@H]2CC[C@]2(C)C(c3cncc(F)c3)=CC[C@@H]12	SLCO1B3	transporter uptake, inhibitor			IC50	41 µM
COc1ccnc(-c2nc3ccccn3c2N(C)c2ccc(F)cc2)c1		metabolic stability	rat, hepatocytes		hepatocyte CLint	> 300 µL/min/10⁶ cells
C[C@H]1C[C@H]2[C@@H]3CCC4=CC(=O)C=C[C@]4(C)[C@@]3(Cl)[C@@H](O)C[C@]2(C)[C@@]1(O)C(=O)CO	SLCO1B3	transporter uptake, inhibitor			IC50	1.4 µM
Cc1ccc(C(=O)N(CCCN)[C@@H](c2oc3cc(Cl)ccc3c(=O)c2Cc2ccccc2)C(C)C)cc1			human, plasma	intravenous, 4 mg/m², single dose, patients, infusion	clearance	24.8 mL/min
